In ChEMBL document CHEMBL1124207, “Effect of the CH2NH and CH2NAc peptide bond isosteres on the antagonistic and histamine releasing activities of a luteinizing hormone-releasing hormone analogue” (1988):
Values after ≈ are worked out from the molar mass of the structure shown. Square brackets hold non-standard residues; d marks the D form. Peptide text beside a SMILES is read from it. d2Nal = N[C@H](Cc1ccc2ccccc2c1)C(=O)O

How the values were obtained:
Assay type in all cases: functional
Rattus norvegicus [1] = organism: Rattus norvegicus; assay: In vitro histamine releasing activity determined with peritoneal mast cells from male Sprague-Dawley rats.; conditions: Mast cell, read-out: ED50 (the source's name)
Rattus norvegicus [2] = organism: Rattus norvegicus; assay: Antiovulatory activity expressed as the percentage of rats blocked at 50 ug
In short: (§1)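 Female Sprague-Dawley rats dosed in a 40% propane-1,2-diol/0.9% saline vehicle in a standard antiovulatory assay. The read-out is ovulation block, reported as the percentage of n rats not ovulating at x μg of analogue.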

Rattus norvegicus [3] = organism: Rattus norvegicus; assay: Antiovulatory activity expressed as the percentage of rats blocked at 6 ug; in short: as §1
Rattus norvegicus [4] = organism: Rattus norvegicus; assay: Antiovulatory activity expressed as the percentage of rats blocked at 12 ug; in short: as §1
Rattus norvegicus [5] = organism: Rattus norvegicus; assay: Antiovulatory activity expressed as the percentage of rats blocked at 0.5 ug; in short: as §1

EC50 (Rattus norvegicus [1]) | SMILES | Rats blocked (Rattus norvegicus [2]) | Rats blocked (Rattus norvegicus [3]) | Rats blocked (Rattus norvegicus [4]) | Rats blocked (Rattus norvegicus [5])
1.5 µg/mL (≈ 1.05 µM) | CC(=O)N[C@H](Cc1ccc2ccccc2c1)C(=O)N[C@H](Cc1ccccc1)C(=O)N[C@H](Cc1ccccc1)C(=O)N[C@@H](CO)C(=O)N[C@@H](Cc1ccc(O)cc1)C(=O)N[C@@H](CCCCN)CN(C(C)=O)[C@@H](Cc1ccccc1)C(=O)N[C@@H](CCCN=C(N)N)C(=O)N1CCC[C@H]1C(=O)N[C@H](C)C(=O)O | 33% | – | – | –
0.35 µg/mL (≈ 0.247 µM) | CC(=O)N[C@H](Cc1ccc2ccccc2c1)C(=O)N[C@H](CN[C@H](Cc1ccccc1)C(=O)N[C@@H](CO)C(=O)N[C@@H](Cc1ccc(O)cc1)C(=O)N[C@H](CCCN=C(N)N)C(=O)N[C@@H](Cc1ccccc1)C(=O)N[C@@H](CCCN=C(N)N)C(=O)N1CCC[C@H]1C(=O)N[C@H](C)C(=O)O)Cc1ccccc1 | 0% | – | – | –
1.5 µg/mL (≈ 1.06 µM) | CC(=O)N[C@H](CN[C@H](Cc1ccccc1)C(=O)N[C@H](Cc1ccccc1)C(=O)N[C@@H](CO)C(=O)N[C@@H](Cc1ccc(O)cc1)C(=O)N[C@H](CCCN=C(N)N)C(=O)N[C@@H](Cc1ccccc1)C(=O)N[C@@H](CCCN=C(N)N)C(=O)N1CCC[C@H]1C(=O)N[C@H](C)C(=O)O)Cc1ccc2ccccc2c1 | 0% | – | – | –
1.5 µg/mL (≈ 1.06 µM) | CC(=O)N[C@H](Cc1ccc2ccccc2c1)C(=O)N[C@H](Cc1ccccc1)C(=O)N[C@H](Cc1ccccc1)C(=O)N[C@@H](CO)C(=O)N[C@H](CN[C@H](CCCN=C(N)N)C(=O)N[C@@H](Cc1ccccc1)C(=O)N[C@@H](CCCN=C(N)N)C(=O)N1CCC[C@H]1C(=O)N[C@H](C)C(=O)O)Cc1ccc(O)cc1 | – | – | 100% | –
0.46 µg/mL (≈ 0.325 µM) | CC(=O)N[C@H](Cc1ccc2ccccc2c1)C(=O)N[C@H](Cc1ccccc1)C(=O)N[C@H](Cc1ccccc1)C(=O)N[C@@H](CO)C(=O)N[C@@H](Cc1ccc(O)cc1)C(=O)N[C@H](CCCN=C(N)N)C(=O)N[C@H](CN[C@@H](CCCN=C(N)N)C(=O)N1CCC[C@H]1C(=O)N[C@H](C)C(=O)O)Cc1ccccc1 | 0% | – | – | –
0.19 µg/mL (≈ 0.134 µM) | CC(=O)N[C@H](Cc1ccc2ccccc2c1)C(=O)N[C@H](Cc1ccccc1)C(=O)N[C@H](Cc1ccccc1)C(=O)N[C@@H](CO)CN[C@@H](Cc1ccc(O)cc1)C(=O)N[C@H](CCCN=C(N)N)C(=O)N[C@@H](Cc1ccccc1)C(=O)N[C@@H](CCCN=C(N)N)C(=O)N1CCC[C@H]1C(=O)N[C@H](C)C(=O)O | – | – | 63% | –
1.9 µg/mL (≈ 1.37 µM) | CC(=O)N[C@H](Cc1ccc2ccccc2c1)C(=O)N[C@H](Cc1ccccc1)C(=O)N[C@H](Cc1ccccc1)C(=O)N[C@@H](CO)C(=O)N[C@@H](Cc1ccc(O)cc1)C(=O)N[C@@H](CCCCN)CN[C@@H](Cc1ccccc1)C(=O)N[C@@H](CCCN=C(N)N)C(=O)N1CCC[C@H]1C(=O)N[C@H](C)C(=O)O | 60% | – | – | –

The remaining lines, values behind:

SMILES | EC50 (Rattus norvegicus [1]) | Rats blocked (Rattus norvegicus [2]) | Rats blocked (Rattus norvegicus [3]) | Rats blocked (Rattus norvegicus [4]) | Rats blocked (Rattus norvegicus [5])
CC(=O)N[C@H](Cc1ccc2ccccc2c1)C(=O)N[C@H](Cc1ccccc1)C(=O)N[C@H](CN[C@@H](CO)C(=O)N[C@@H](Cc1ccc(O)cc1)C(=O)N[C@H](CCCN=C(N)N)C(=O)N[C@@H](Cc1ccccc1)C(=O)N[C@@H](CCCN=C(N)N)C(=O)N1CCC[C@H]1C(=O)N[C@H](C)C(=O)O)Cc1ccccc1 | 0.43 µg/mL (≈ 0.304 µM) | 0% | – | – | –
CCN(CC)[C@H](Cc1ccc2ccccc2c1)C(=O)N[C@H](Cc1ccccc1)C(=O)N[C@H](Cc1ccccc1)C(=O)N[C@@H](CO)C(=O)N[C@@H](Cc1ccc(O)cc1)C(=O)N[C@H](CCCN=C(N)N)C(=O)N[C@@H](Cc1ccccc1)C(=O)N[C@@H](CCCN=C(N)N)C(=O)N1CCC[C@H]1C(=O)N[C@H](C)C(=O)O | 0.45 µg/mL (≈ 0.312 µM) | – | 0% | – | –
CC(=O)N[C@H](Cc1ccc2ccccc2c1)C(=O)N[C@H](Cc1ccccc1)C(=O)N[C@H](Cc1ccccc1)C(=O)N[C@@H](CO)C(=O)N[C@@H](Cc1ccc(O)cc1)C(=O)N[C@H](CCCN=C(N)N)C(=O)N[C@@H](Cc1ccccc1)C(=O)N[C@@H](CCCN=C(N)N)C(=O)N1CCC[C@H]1C(=O)N[C@H](C)C(N)=O (Ac-[d2Nal][dF][dF]SY[dR]FRP[dA]-NH2) | 0.11 µg/mL (≈ 0.077 µM) | – | – | – | 56%
CC(=O)N[C@H](Cc1ccc2ccccc2c1)C(=O)N[C@H](Cc1ccccc1)C(=O)N[C@H](Cc1ccccc1)C(=O)N[C@@H](CO)C(=O)N[C@@H](Cc1ccc(O)cc1)C(=O)N[C@H](CCCN=C(N)N)C(=O)N[C@@H](Cc1ccccc1)C(=O)N[C@@H](CCCN=C(N)N)C(=O)N1CCC[C@@H]1CN[C@H](C)C(=O)O | 0.21 µg/mL (≈ 0.148 µM) | – | 44% | 92% | –
CCN[C@H](Cc1ccc2ccccc2c1)C(=O)N[C@H](Cc1ccccc1)C(=O)N[C@H](Cc1ccccc1)C(=O)N[C@@H](CO)C(=O)N[C@@H](Cc1ccc(O)cc1)C(=O)N[C@H](CCCN=C(N)N)C(=O)N[C@@H](Cc1ccccc1)C(=O)N[C@@H](CCCN=C(N)N)C(=O)N1CCC[C@H]1C(=O)N[C@H](C)C(=O)O | 0.34 µg/mL (≈ 0.24 µM) | – | 17% | – | –
CC(=O)N[C@H](Cc1ccc2ccccc2c1)C(=O)N[C@H](Cc1ccccc1)C(=O)N[C@H](Cc1ccccc1)C(=O)N[C@@H](CO)CN(C(C)=O)[C@@H](Cc1ccc(O)cc1)C(=O)N[C@H](CCCN=C(N)N)C(=O)N[C@@H](Cc1ccccc1)C(=O)N[C@@H](CCCN=C(N)N)C(=O)N1CCC[C@H]1C(=O)N[C@H](C)C(=O)O | 0.45 µg/mL (≈ 0.309 µM) | 0% | – | – | –
CC(=O)N[C@H](Cc1ccc2ccccc2c1)C(=O)N[C@H](Cc1ccccc1)C(=O)N[C@H](Cc1ccccc1)C(=O)N[C@@H](CO)C(=O)N[C@@H](Cc1ccc(O)cc1)C(=O)N[C@H](CCCN=C(N)N)C(=O)N[C@@H](Cc1ccccc1)C(=O)N[C@@H](CCCN=C(N)N)C(=O)N1CCC[C@@H]1CN(C(C)=O)[C@H](C)C(=O)O | 0.28 µg/mL (≈ 0.192 µM) | 100% | – | 75% | –
CC(=O)N[C@H](Cc1ccc2ccccc2c1)C(=O)N[C@H](Cc1ccccc1)C(=O)N[C@H](Cc1ccccc1)C(=O)N[C@@H](CO)C(=O)N[C@@H](Cc1ccc(O)cc1)CN(C(C)=O)[C@H](CCCN=C(N)N)C(=O)N[C@@H](Cc1ccccc1)C(=O)N[C@@H](CCCN=C(N)N)C(=O)N1CCC[C@H]1C(=O)N[C@H](C)C(=O)O | 4 µg/mL (≈ 2.74 µM) | 0% | – | – | –
